Screening results deposited in PubChem by several laboratories.
ASAP1 inh – inhibitors of human ASAP1 ArfGAP activity; actives 0.19% (n = 360,000); ASAP1-stimulated ARF1 GTP hydrolysis, GDP FP detection; inhibition, % at 16.5 µM; AID 624377; in the data active means inhibition above about 25%;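 further: 0% = vehicle with enzyme and substrate and 100% = no enzyme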
TDP2 absorb – blocks human TDP2 phosphodiesterase activity | O95551 | recombinant TDP2, T5PNP hydrolysis, p-nitrophenol absorbance 415 nm | inhibition, % at 12.8 µM | actives 0.34% (n = 370,000) | AID 720702;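 active means inhibition above the mean of all tested compounds plus 3 SD, set per campaign, cut at about 25% in these data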;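 further: 0% = DMSO with enzyme and 100% = buffer with substrate but no TDP2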
Target sequence (O95551 whole entry, looked up): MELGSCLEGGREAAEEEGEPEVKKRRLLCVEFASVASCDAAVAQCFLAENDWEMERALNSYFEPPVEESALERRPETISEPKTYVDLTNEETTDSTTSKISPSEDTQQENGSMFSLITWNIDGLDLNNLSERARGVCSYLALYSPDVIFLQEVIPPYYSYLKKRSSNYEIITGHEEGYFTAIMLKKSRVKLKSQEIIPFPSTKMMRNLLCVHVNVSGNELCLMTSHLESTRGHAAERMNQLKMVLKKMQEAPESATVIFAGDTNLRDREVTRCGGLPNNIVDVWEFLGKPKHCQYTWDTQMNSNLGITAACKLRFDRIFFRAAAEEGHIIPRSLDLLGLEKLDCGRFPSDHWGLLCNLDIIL
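test system = human TDP2 enzyme | input = TDP2 enzyme at 120 nM final | medium = 50 mM Tris-HCl pH 7.5 with Mg2+, KCl, DTT, BSA | also added = T5PNP substrate, 5 mM | times = 2 h at 37 °C | technique = epi absorbance | benchmarks = high control without enzyme, low control DMSO plus TDP2 | replication = each compound tested once, singlicate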
LEDGF integ inh – blocks HIV-1 LEDGF/p75-dependent DNA integration; actives 0.64% (n = 370,000); TR-FRET IN-LEDGF/p75 DNA integration, Eu/Cy5; inhibition, % at 3.7 µM;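 active means inhibition above the screen-wide mean plus 3 SD, cut at about 13% in these data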;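 further: signal is the Cy5 over europium emission ratio at 671 and 618 nm; 0% = plate median of compound wells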
ARFGAP1 inh – inhibitors of rat ARFGAP1 | Q62848 | Arfgap1-stimulated ARF1 GTP hydrolysis, GDP FP detection | inhibition, % at 16.5 µM | actives 0.26% (n = 360,000);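 active means inhibition above a per-plate limit, mean inhibition of low control wells plus 3 SD, cut at about 25% in these data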;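 further: 0% = DMSO wells with enzyme and 100% = wells lacking Arfgap1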
Target sequence (Q62848 1-136 limits assumed): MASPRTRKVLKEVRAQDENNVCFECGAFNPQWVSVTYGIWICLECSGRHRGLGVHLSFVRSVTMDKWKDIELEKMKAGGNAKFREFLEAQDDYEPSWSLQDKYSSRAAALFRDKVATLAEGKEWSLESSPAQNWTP
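Material – truncated rat Arfgap1 GAP domain · Buffer or medium – HEPES-based buffer, pH 7.5 · Reagent – human ARF1(Δ1-17)-GTP substrate · Dosing – 16.5 µM single point, 1.26% DMSO · Schedule – GTP hydrolysis reaction 2 h at 25 °C · Technique – GDP detection by fluorescence polarization · Benchmarks – No-Arfgap1 wells (100%) versus DMSO full-reaction wells (0%) · Repeats – single replicate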
CASP6 VEID inh – blocks human caspase-6 cleavage activity; P55212; purified caspase-6, Z-VEID-R110 cleavage fluorescence; inhibition, % at 12.5 µM; actives 0.53% (n = 350,000); AID 686996;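 active means mean inhibition across replicates at least about 35%, with every replicate also reaching that limit, limit read from the data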;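 further: 0% = median of neutral control wells and 100% = no fluorescence left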
ASAP1 inh confirm – confirmation of human ASAP1 inhibitors. shares compounds with ASAP1 inh. actives 37% (n = 620). AID 624431. inhibition, % at 16.5 µM. ASAP1-stimulated Arf1 GTPase, GDP fluorescence polarization;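 active means mean inhibition over triplicates exceeds the hit threshold derived for the earlier primary screening run, cut at about 25% in these data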
An asterisk follows results filed as active; x = no result given. Compounds with a hit are over-represented: about 1.3% of the library has one in this group of screens.

SMILES | ASAP1 inh | TDP2 absorb | LEDGF integ inh | ARFGAP1 inh | CASP6 VEID inh | ASAP1 inh confirm
COc1ccc(N=C2SC(CC(=O)Nc3ccccc3)C(=O)N2Cc2ccccn2)cc1 (stereo unspecified) | 12 | 3 | 0 | 4 | 2 | x
COC(=O)[C@]12C[C@H](CC(=O)NCc3ccccc3)C(=O)N(Cc3cccc4ccccc34)C1=C[C@H](C1CCCC1)O[C@@H]2C | x | -17 | 2 | x | x | x
COC(=O)CN1C(=O)COc2ccc(S(=O)(=O)N3CCCC3)cc21 | -9 | 3 | 0 | 6 | 0 | x
Cc1cc(C)c(C#N)c(SCc2cn3c(C)cccc3n2)n1 | 25* | -10 | -1 | 18 | x | 19
Cc1cc(C)n(/N=C/c2ccco2)c(=O)c1C#N | 25* | -22 | -2 | 2 | 35 | 0
Cc1ccc(S(=O)(=O)NCCNc2ccc([N+](=O)[O-])cc2)cc1 | 29* | -14 | -10 | -2 | 0 | 1
CCn1nc(NC(=O)c2ccncc2)c2cc3ccc(C)cc3nc21 | 25* | -5 | -2 | 7 | x | 8
CN(C)CCCn1c(NC(=O)C2CCCCC2)nc2ccccc21 | -11 | -8 | 3 | 11 | x | x
O=C(Nc1cccc(CNCCc2c[nH]c3ccccc23)c1)c1ccccc1Cl | 29* | 16 | 2 | 3 | -9 | 7
Cc1c(NS(=O)(=O)c2cc3c(cc2Br)CCN3C(=O)C2CC2)c(=O)n(-c2ccccc2)n1C | x | 1 | -2 | x | x | x
COc1cccc(-c2onc3ccc(C(=O)/C=C/N(C)C)cc23)c1 | 35* | -10 | -4 | 2 | 7 | 51*
Cc1ccc(-n2nc3ccc(N)cc3n2)cc1 | 1 | 21 | 4 | 11 | x | x
N#CCCN1CCN(S(=O)(=O)c2ccc(C3CCCCC3)cc2)CC1 | -1 | -2 | 2 | -3 | -7 | x
Cc1cccc(C)c1NC(=O)CN(C)C(=O)c1cccc(-n2cccc2)c1 | 6 | -2 | 6 | -11 | 15 | x
COc1ccc(-c2[nH]ncc2/C=N\NC(=O)c2ccc(Br)o2)cc1OC | 25* | 4 | -1 | 19 | 4 | 17
Cc1ccc(C)c(Nc2cc(C)nc3ccccc23)c1 | 12 | -9 | 1 | 5 | 1 | x
COc1ccc(C)cc1-n1nnnc1SCC(=O)c1ccc2c(c1)OCCO2 | 6 | 0 | -5 | 0 | x | x
CCCc1nc2ccc(NC(C)=O)cc2c(=O)n1Cc1ccc(Cl)cc1 | 28* | 6 | 2 | 9 | 0 | 14
COc1ccc(OC)c(C(C(=O)NC2CCCCC2)N(Cc2ccco2)C(=O)c2ccccn2)c1 (stereo unspecified) | 26* | -6 | 1 | 2 | 5 | -1
C/C(=N\Nc1cc(C)nc(-c2ccccc2)n1)c1cccc([N+](=O)[O-])c1 | -5 | -10 | 2 | 5 | 4 | x
COCOc1cccc(CN2CCC(C)(Oc3cccc(OC)c3)C2)c1 (stereo unspecified) | -1 | 2 | -6 | -1 | -4 | x
N#CC1=C(c2ccc(-c3ccccc3)cc2)COC1=O | 29* | 9 | 2 | 4 | x | 41*
COc1ccc(CCn2c(SCC(=O)Nc3cc(C)on3)nc3ccccc3c2=O)cc1OC | -6 | 12 | 2 | 7 | x | x
COc1nccc(Nc2ccccc2)c1C#N | 28* | -17 | -2 | 1 | x | 5
COc1cc(NC(=O)c2ccccc2OCc2ccccc2)cc(OC)c1OC | 24 | -9 | -1 | -8 | -3 | x
O=C(Nc1ccc([N+](=O)[O-])cc1)Nc1ccc(OC(F)F)c(Cl)c1 | 27* | 1 | 0 | 14 | x | 23
Cc1c(O)ccc(/C=N/Nc2nc(-c3cccnc3)nc3ccccc23)c1O | 27* | 2 | -3 | 8 | -3 | 22
COc1ccc2nc(NC(=O)c3cccc(N4C(=O)CCC4=O)c3)sc2c1 | 26* | -1 | -6 | -2 | 2 | 9
CCC(C(=O)NC1C(=O)N2C(C(=O)O)=C(CSc3nnc(C)s3)CSC12)c1ccccc1 (stereo unspecified) | 10 | -7 | 3 | -4 | 12 | x
